Like-named read-outs stand apart in the source and are kept apart here.
Assays:
[1] = target: mouse brain serine hydrolases (Homo sapiens, UniProt O75884); format: biochemical
GSTO1 [2] = target: T1, GSTO1 (Homo sapiens, UniProt P78417); experiment: Reversibility of GSTO1 inhibition by gel filtration; format: biochemical; settings: 6 and 9 at 280 μM, 7 and 8 at 28 μM, 30 min, then Sephadex G-25M
T1 sequence (P78417 1-241): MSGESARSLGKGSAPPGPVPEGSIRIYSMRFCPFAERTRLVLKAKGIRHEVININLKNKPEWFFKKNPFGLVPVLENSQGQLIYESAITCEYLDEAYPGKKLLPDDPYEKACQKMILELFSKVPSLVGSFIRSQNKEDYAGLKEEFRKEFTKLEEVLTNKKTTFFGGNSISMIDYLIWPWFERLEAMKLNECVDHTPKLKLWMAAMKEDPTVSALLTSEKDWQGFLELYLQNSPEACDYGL
How it was run: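 Recombinant GSTO1 (2 μM) was incubated 30 min with DMSO or test compound, then split. One portion was labeled directly with SE-rhodamine. The other was passed over a Sephadex G-25M gel-filtration column before SE-rhodamine labeling. Both were resolved by SDS-PAGE with in-gel fluorescence read-out.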

[3] = system: endogenous GSTO1 and other SE-rhodamine targets; format: biochemical, human
RBBP9 [4] = target: T2, RBBP9 (Homo sapiens, UniProt O75884); experiment: Gel-based competitive ABPP of RBBP9 with varying Pluronic F-127; format: biochemical; settings: compound 5 at 10 and 20 µM, emetine 20 µM; 400 nM RBBP9
RBBP9 [5] = target: T2, RBBP9; experiment: Reversibility of RBBP9 inhibition by gel filtration; format: biochemical; settings: emetine 500 μM or compound 2 50 μM, 30 min, then Sephadex G-25M
GSTO1 [6] = target: T1, GSTO1; format: biochemical
RBBP9 [7] = target: T2, RBBP9; format: biochemical

T2 sequence (O75884 whole entry): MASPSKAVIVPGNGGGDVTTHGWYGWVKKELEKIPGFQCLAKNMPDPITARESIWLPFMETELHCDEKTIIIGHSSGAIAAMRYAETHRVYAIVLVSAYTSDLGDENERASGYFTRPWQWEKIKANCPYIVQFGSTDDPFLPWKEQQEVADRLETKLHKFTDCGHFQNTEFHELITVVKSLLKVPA
Chain of mouse brain serine hydrolases (O75884 whole entry): as above

CC[C@H]1CN2CCc3cc(OC)c(OC)cc3[C@@H]2C[C@@H]1C[C@H]1NCCc2c1[nH]c1ccc(O)cc21 [1c, Tubulosine]
inhibition of RBBP9 by emetine analogues (competitive ABPP) [1]: inhibited RBBP9, albeit with reduced potency relative to emetine

COc1ccc2[nH]c([S+]([O-])Cc3ncc(C)c(OC)c3C)nc2c1 (stereo not drawn) [Compound 6, omeprazole]
reversibility of GSTO1 inhibition (GSTO1 [2]): reversible
inhibition of GSTO1 in MDA-MB-231 proteome ([3]; 1 μM): lost
inhibition of GSTO1 in MDA-MB-231 proteome ([3]; 20 μM): considerably less potent

CC[C@H]1CN2CCc3cc(OC)c(OC)cc3[C@@H]2C[C@@H]1C[C@H]1NCCc2cc(O)c(OC)cc21 [1a, Cephaeline]
inhibition of RBBP9 by emetine analogues (competitive ABPP) [1]: inhibited RBBP9, albeit with reduced potency relative to emetine

CO[C@H]1/C=C/O[C@@]2(C)Oc3c(C)c(O)c4c(O)c(c(/C=N/N5CCN(C)CC5)c(O)c4c3C2=O)NC(=O)/C(C)=C\C=C\[C@H](C)[C@H](O)[C@@H](C)[C@@H](O)[C@@H](C)[C@H](OC(C)=O)[C@@H]1C [Compound 9, rifampicin]
reversibility of GSTO1 inhibition (GSTO1 [2]): reversible
inhibition of GSTO1 in MDA-MB-231 proteome ([3]; 1 μM): lost
inhibition of GSTO1 in MDA-MB-231 proteome ([3]; 20 μM): considerably less potent

CC[C@H]1CN2CCc3cc(OC)c(OC)cc3[C@@H]2C[C@@H]1C[C@H]1NCCc2cc(OC)c(OC)cc21 [Compound 1, Emetine]
effect of Pluronic F-127 on inhibitory activity (RBBP9 [4]): did not diminish the inhibitory activity
effect on other SE-rhodamine targets in MDA-MB-231 proteome ([3]; 20 μM): did not inhibit the labeling of GSTO1 or any of the other SE-rhodamine targets
inhibition of GSTO1 in MDA-MB-231 proteome ([3]; 20 μM): did not inhibit the labeling of GSTO1
reversibility of RBBP9 inhibition (RBBP9 [5]): reversible
block of probe labeling of GSTO1 (FluoPol) (GSTO1 [6]): did not block probe labeling of GSTO1

N[C@@H](CCC(=O)N[C@@H](CS)C(=O)NCC(=O)O)C(=O)O [glutathione]
block of probe labeling of GSTO1 (FluoPol) (GSTO1 [6]): No labeling

CCC1=C(C[C@H]2NCCc3cc(OC)c(OC)cc32)C[C@H]2c3cc(OC)c(OC)cc3CCN2C1 [1b, Dehydroemetine]
inhibition of RBBP9 (RBBP9 [7]): failed to inhibit RBBP9

Reference: paper PMC2709489 (Nature biotechnology, 2009)
